What was measured:
A549 or CoLo-357 cells = format: cell-based, human; conditions: for Effect of inhibitor on liposome accumulation/binding: preincubation with inhibitor, then liposomes 100 μM total lipids, 37°C
[1] = Plasma retention of liposomal MTX-DG versus intact MTX in mice; format: in vivo; conditions: IV
How it was run: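 Female F1(CBA × C57BL/6) mice, 20–22 g, 6–8 weeks old, received 10 mg/kg free parent drug or an equivalent liposomal prodrug dose IV by tail vein (0.2 mL). Groups of n=3 were decapitated at set times and serum collected at 600×g for 10 min. Drug was measured by RP-HPLC after HClO4 deproteinisation; prodrug by RP-HPLC with UV detection at 313 nm. Both were calibrated against spiked or extracted control serum.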

[2] = test system: ASF-LL T-cell leukemic lymphoma; experiment: Antitumor effect in transplanted mouse T-cell leukemic lymphoma; format: in vivo
How it was run: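 A/Sn female mice aged 6 or 12 months, one experiment per age, received 10^6 ASF-LL cells SC on day 0. Groups of n=6 got IV free parent drug (10 mg/kg) or an equivalent liposomal prodrug dose in 0.2 mL PBS/1 mM EDTA, pH 7.0, on days 3, 5, 10 and 12. Controls got vehicle. Daily survival monitoring; euthanasia at >20% weight loss and/or food rejection. Mean ± SD, Student's t-test.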

In the case of `C=C1[C@@H](C)[C@H]2[C@H](Cc3ccccc3)NC(=O)[C@]23OC(=O)/C=C/[C@H](O)CCC[C@@H](C)C/C=C/[C@H]3[C@@H]1O` [cytochalasin B], the “Effect of inhibitor on liposome accumulation/binding” value (A549 or CoLo-357 cells) is reported as “elusive effects”.

For `COC(=O)Nc1nc2ccc(C(=O)c3cccs3)cc2[nH]1` [nocodazole], the “Effect of inhibitor on liposome accumulation/binding” value (A549 or CoLo-357 cells) was “elusive effects”.

With `COc1cc2c(c(OC)c1OC)-c1ccc(OC)c(=O)cc1[C@@H](NC(C)=O)CC2` [colchicine] the “Effect of inhibitor on liposome accumulation/binding” value (A549 or CoLo-357 cells) was “elusive effects”.

With `CN(C)CCCN1c2ccccc2Sc2ccc(Cl)cc21` [chlorpromazine] the “Effect of inhibitor on liposome accumulation/binding” value (A549 or CoLo-357 cells) was “concentration-dependent decrease in liposome accumulation”.

For Methyl-β-cyclodextrin, the “Cell death caused by inhibitor” value (A549 or CoLo-357 cells; in the range of concentrations required for the inhibitory studies) was greater than 50%.

In the case of `CN(Cc1cnc2nc(N)nc(N)c2n1)c1ccc(C(=O)N[C@@H](CCC(=O)O)C(=O)O)cc1` [MTX, Methotrexate], the “t1/2α and t1/2β of MTX relative to MTX-DG (times lower)” value [1] is reported as “approximately 4 times”, the “Delay of palpable lymphoma appearance and tumor growth vs controls” value ([2]; both experiments, 10 mg/kg MTX or equivalent IV on days 3, 5, 10, 12) is reported as “significant delay in palpable lymphoma appearance” and the “Increase in the mean life span vs control group” value ([2]; first experiment, mice aged 6 months, 4 IV injections, days 3, 5, 10, 12) is reported as 23%. The “Toxicity / tolerability in old recipient mice” value ([2]; second experiment, mice aged 12 months, 4 IV injections) was “pronounced toxicity”.
